Laboratory results from ChEMBL document CHEMBL2203081 (Bioorg Med Chem Lett, 2012).
Active and inactive are the calls of the source. The rule behind the calls is not given here.

Legend:
[1] = molecular target: Serine/threonine-protein kinase SBK1 (Homo sapiens) (UniProt Q52WX2); test: Inhibition of SBK1 assessed as residual activity at 10 uM relative to control
[2] = molecular target: Cyclin-dependent kinase 2/cyclin A (Homo sapiens) (UniProt P24941+P20248+P78396); test: Inhibition of CDK2-Cyclin A assessed as residual activity at 10 uM; assay type: protein-complex assay
[3] = molecular target: Receptor-interacting serine/threonine-protein kinase 2 (Homo sapiens) (UniProt O43353); test: Inhibition of RIPK2 assessed as residual activity at 10 uM relative to control
Sequence of Receptor-interacting serine/threonine-protein kinase 2 (Homo sapiens) (O43353 whole entry): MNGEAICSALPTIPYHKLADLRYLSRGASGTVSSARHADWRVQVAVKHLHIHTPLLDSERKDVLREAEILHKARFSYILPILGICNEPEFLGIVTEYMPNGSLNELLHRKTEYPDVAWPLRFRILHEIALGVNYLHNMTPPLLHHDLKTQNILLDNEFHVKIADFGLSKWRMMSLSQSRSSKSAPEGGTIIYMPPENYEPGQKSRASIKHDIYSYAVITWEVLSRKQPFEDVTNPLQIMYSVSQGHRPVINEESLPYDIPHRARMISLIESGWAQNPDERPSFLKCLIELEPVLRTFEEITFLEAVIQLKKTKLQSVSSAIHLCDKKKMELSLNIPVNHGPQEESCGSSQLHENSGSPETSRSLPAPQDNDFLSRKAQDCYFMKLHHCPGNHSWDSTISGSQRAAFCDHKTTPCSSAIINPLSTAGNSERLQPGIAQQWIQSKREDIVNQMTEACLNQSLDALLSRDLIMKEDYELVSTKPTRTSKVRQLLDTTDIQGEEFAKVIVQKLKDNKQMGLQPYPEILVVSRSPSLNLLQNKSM

[4] = test system: Brain; test: Volume of distribution at steady state in Swiss albino mouse […] at 1 mg/kg, iv; assay type: ADME, organism-based; design: dose 1 mg/kg, route intravenous; settings: in vivo
[5] = test system: Epidermal growth factor receptor (Homo sapiens), P00533 [T790M]; test: Inhibition of EGFR T790M mutant assessed as residual activity at 10 uM relative to control; assay type: protein assay
Method in brief: (§1)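 Competition kinase-binding assay (KINOMEscan) across a non-redundant panel of 329 kinases beyond the radiometric panel; residual binding expressed relative to control.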

[6] = molecular target: Death-associated protein kinase 2 (Homo sapiens) (UniProt Q9UIK4); test: Inhibition of DAPK2 assessed as residual activity at 10 uM relative to control; method in brief: as §1
Sequence of Death-associated protein kinase 2 (Homo sapiens) (Q9UIK4 whole entry, looked up): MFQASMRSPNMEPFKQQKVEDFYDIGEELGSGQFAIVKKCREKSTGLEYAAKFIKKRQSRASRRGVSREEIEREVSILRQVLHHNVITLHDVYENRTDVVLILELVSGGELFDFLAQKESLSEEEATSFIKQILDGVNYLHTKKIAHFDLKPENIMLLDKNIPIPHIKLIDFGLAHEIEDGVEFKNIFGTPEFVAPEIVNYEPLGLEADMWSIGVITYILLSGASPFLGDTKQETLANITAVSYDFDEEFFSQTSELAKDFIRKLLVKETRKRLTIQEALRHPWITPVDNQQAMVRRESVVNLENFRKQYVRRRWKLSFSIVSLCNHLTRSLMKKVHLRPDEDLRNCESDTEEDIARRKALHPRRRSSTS

[7] = molecular target: Cyclin-dependent kinase 18 (Homo sapiens) (UniProt Q07002); test: Inhibition of PCTK3 assessed as residual activity at 10 uM relative to control
[8] = molecular target: Serine/threonine-protein kinase WNK1 (Homo sapiens) (UniProt Q9H4A3); test: Inhibition of WNK1 assessed as residual activity at 10 uM relative to control
[9] = molecular target: Tyrosine-protein kinase Yes (Homo sapiens) (UniProt P07947); test: Inhibition of YES1 assessed as residual activity at 1 uM
Sequence of Tyrosine-protein kinase Yes (Homo sapiens) (P07947 2-543 limits assumed): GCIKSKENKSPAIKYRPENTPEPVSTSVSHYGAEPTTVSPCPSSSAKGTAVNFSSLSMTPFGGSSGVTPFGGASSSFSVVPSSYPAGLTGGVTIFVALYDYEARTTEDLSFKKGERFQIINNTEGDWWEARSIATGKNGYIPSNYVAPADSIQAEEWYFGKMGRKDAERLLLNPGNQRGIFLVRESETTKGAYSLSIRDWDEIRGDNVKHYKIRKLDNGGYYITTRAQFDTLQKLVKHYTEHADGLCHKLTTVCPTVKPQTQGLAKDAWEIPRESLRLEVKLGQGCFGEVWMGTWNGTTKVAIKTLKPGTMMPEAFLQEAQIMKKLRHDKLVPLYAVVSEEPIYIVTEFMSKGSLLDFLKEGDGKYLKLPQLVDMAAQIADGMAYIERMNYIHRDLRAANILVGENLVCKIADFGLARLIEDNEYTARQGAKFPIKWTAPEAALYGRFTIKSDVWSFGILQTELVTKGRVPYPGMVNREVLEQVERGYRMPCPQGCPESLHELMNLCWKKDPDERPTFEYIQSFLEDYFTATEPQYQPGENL

[10] = test system: Mus musculus; test: Inhibition of LRRK2 in mouse assessed as inhibition of Ser910 autophosphorylation in kidney at 100 mg/kg, ip by immunoblot method; assay type: functional, organism-based; design: dose 100 mg/kg
[11] = molecular target: Mitogen-activated protein kinase 1 (Homo sapiens) (UniProt P28482); test: Inhibition of ERK2 assessed as residual activity at 10 uM relative to control
[12] = test system: Plasma; test: AUClast in Swiss albino mouse plasma at 1 mg/kg, iv; assay type: ADME, organism-based; design: time 0 - last, dose 1 mg/kg, route intravenous; settings: in vivo
Method in brief: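 Male Swiss Albino mice, single dose given intravenously (1 mg/kg) or orally (10 mg/kg). Drug measured in plasma and brain, with AUClast taken for each. The brain/plasma ratio is based on AUClast, and oral bioavailability is derived from the IV and PO plasma data.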

[13] = molecular target: Mitogen-activated protein kinase 9 (Homo sapiens) (UniProt P45984); test: Inhibition of JNK2 assessed as residual activity at 1 uM
Sequence of Mitogen-activated protein kinase 9 (Homo sapiens) (P45984 whole entry, looked up): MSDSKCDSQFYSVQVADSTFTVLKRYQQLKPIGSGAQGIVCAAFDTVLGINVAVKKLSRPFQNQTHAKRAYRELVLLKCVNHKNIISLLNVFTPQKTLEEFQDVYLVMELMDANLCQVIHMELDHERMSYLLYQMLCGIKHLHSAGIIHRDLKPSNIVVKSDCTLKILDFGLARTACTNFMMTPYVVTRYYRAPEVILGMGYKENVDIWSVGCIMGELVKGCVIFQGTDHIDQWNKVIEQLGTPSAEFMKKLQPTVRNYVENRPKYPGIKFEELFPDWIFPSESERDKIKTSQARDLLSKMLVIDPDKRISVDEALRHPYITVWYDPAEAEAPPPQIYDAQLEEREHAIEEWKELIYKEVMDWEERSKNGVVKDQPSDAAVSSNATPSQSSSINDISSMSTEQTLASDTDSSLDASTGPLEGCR
Method in brief: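 Radioactivity-based enzymatic activity assay of the named kinase, run as part of a 131-kinase specificity panel at the National Centre for Protein Kinase Profiling (Dundee). Residual activity was read at the stated single inhibitor concentration.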

[14] = molecular target: Serine/threonine-protein kinase 24 (Homo sapiens) (UniProt Q9Y6E0); test: Inhibition of MST3 assessed as residual activity at 1 uM
[15] = molecular target: Tyrosine-protein kinase Lck (Homo sapiens) (UniProt P06239); test: Inhibition of Lck assessed as residual activity at 1 uM
[16] = test system: Mus musculus; test: Inhibition of LRRK2 in mouse assessed as inhibition of Ser910 autophosphorylation in brain at 100 mg/kg, ip by immunoblot method; assay type: functional, organism-based; design: dose 100 mg/kg
[17] = molecular target: Serine/threonine-protein kinase PAK 5 (Homo sapiens) (UniProt Q9P286); test: Inhibition of PAK7 assessed as residual activity at 10 uM relative to control
[18] = molecular target: Ribosomal protein S6 kinase beta-1 (Homo sapiens) (UniProt P23443); test: Inhibition of S6K1 assessed as residual activity at 1 uM
Sequence of Ribosomal protein S6 kinase beta-1 (Homo sapiens) (P23443 whole entry, looked up): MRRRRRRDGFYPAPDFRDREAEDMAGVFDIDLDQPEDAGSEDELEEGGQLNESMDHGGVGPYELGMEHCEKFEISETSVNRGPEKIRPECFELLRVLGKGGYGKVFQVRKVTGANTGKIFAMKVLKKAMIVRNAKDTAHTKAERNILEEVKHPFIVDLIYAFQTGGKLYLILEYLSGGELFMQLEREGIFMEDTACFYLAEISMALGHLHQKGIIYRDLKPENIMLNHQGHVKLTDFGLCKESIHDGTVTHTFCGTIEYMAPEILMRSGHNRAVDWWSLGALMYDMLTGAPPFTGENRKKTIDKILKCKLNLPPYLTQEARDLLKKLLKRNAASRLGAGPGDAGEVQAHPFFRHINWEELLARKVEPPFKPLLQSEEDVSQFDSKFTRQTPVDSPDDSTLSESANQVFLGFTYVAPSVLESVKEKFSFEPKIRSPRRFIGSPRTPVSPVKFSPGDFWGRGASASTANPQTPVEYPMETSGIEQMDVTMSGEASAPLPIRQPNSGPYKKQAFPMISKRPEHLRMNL

[19] = molecular target: MAP kinase-activated protein kinase 2 (Homo sapiens) (UniProt P49137); test: Inhibition of MAPKAPK2 assessed as residual activity at 10 uM relative to control
[20] = test system: Mast/stem cell growth factor receptor Kit (Homo sapiens), P10721 [V559D]; test: Inhibition of KIT V559D mutant assessed as residual activity at 10 uM relative to control
[21] = molecular target: Phosphatidylinositol 4-phosphate 3-kinase C2 domain-containing subunit beta (Homo sapiens) (UniProt O00750); test: Inhibition of PIK3C2B assessed as residual activity at 10 uM relative to control
[22] = test system: Mast/stem cell growth factor receptor Kit (Homo sapiens), P10721 [V559D,T670I]; test: Inhibition of KIT V559D,T670I mutant assessed as residual activity at 10 uM relative to control
Sequence of Mast/stem cell growth factor receptor Kit (Homo sapiens), P10721 [V559D,T670I] (P10721 whole entry V559D/T670I): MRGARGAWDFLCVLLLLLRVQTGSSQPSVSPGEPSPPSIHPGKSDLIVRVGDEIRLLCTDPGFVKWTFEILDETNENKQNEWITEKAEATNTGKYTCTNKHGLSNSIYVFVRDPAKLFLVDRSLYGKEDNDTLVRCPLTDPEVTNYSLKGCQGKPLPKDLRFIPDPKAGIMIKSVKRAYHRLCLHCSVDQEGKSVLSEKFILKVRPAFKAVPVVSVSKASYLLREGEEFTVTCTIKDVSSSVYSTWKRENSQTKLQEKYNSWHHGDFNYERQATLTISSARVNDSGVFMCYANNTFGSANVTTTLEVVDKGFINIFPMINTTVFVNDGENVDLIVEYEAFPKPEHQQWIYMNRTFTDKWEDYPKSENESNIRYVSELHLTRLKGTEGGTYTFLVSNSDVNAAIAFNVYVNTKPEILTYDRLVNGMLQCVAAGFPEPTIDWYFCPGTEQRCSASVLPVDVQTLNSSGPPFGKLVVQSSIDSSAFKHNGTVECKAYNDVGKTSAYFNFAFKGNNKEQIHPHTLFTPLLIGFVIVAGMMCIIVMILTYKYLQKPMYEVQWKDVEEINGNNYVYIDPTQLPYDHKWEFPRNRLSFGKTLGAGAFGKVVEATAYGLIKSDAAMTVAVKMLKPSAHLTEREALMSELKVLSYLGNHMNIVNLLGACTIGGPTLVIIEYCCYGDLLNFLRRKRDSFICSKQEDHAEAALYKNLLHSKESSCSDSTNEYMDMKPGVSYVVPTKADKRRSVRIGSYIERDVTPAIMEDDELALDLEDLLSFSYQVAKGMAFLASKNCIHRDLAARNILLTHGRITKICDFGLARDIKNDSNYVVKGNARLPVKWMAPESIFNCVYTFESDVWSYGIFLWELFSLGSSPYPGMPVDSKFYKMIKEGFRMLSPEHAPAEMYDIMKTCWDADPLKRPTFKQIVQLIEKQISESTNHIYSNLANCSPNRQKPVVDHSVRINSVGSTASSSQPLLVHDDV

[23] = molecular target: Testis-specific serine/threonine-protein kinase 1 (Homo sapiens) (UniProt Q9BXA7); test: Inhibition of TSSK1 assessed as residual activity at 1 uM
Sequence of Testis-specific serine/threonine-protein kinase 1 (Homo sapiens) (Q9BXA7 whole entry): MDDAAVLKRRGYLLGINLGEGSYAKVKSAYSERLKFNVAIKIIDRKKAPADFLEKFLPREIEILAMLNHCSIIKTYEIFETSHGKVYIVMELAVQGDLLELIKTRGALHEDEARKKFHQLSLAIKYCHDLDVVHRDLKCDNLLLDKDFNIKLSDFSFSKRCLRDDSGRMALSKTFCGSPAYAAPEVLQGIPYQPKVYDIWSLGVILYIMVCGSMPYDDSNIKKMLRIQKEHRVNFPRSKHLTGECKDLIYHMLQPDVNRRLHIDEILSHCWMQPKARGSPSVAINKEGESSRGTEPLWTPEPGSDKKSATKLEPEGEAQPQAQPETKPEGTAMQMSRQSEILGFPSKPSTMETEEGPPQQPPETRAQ

[24] = molecular target: Ribosomal protein S6 kinase alpha-5 (Homo sapiens) (UniProt O75582); test: Inhibition of MSK1 assessed as residual activity at 10 uM
[25] = molecular target: Serine/threonine-protein kinase 33 (Homo sapiens) (UniProt Q9BYT3); test: Inhibition of STK33 assessed as residual activity at 1 uM
Sequence of Serine/threonine-protein kinase 33 (Homo sapiens) (Q9BYT3 whole entry, looked up): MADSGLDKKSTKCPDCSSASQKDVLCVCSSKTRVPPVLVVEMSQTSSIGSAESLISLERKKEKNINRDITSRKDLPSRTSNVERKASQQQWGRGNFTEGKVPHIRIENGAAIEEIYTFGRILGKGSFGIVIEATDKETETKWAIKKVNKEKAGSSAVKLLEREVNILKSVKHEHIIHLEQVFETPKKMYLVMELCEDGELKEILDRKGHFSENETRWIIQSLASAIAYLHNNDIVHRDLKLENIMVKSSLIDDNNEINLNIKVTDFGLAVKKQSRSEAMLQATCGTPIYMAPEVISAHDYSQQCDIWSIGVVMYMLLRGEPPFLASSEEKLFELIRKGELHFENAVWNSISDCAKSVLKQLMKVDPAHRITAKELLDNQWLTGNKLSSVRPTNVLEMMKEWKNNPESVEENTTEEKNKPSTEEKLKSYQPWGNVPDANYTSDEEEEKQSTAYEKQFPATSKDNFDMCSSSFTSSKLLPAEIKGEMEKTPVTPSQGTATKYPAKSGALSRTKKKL

[26] = molecular target: Tyrosine-protein kinase BTK (Homo sapiens) (UniProt Q06187); test: Inhibition of BTK assessed as residual activity at 10 uM relative to control
Sequence of Tyrosine-protein kinase BTK (Homo sapiens) (Q06187 whole entry): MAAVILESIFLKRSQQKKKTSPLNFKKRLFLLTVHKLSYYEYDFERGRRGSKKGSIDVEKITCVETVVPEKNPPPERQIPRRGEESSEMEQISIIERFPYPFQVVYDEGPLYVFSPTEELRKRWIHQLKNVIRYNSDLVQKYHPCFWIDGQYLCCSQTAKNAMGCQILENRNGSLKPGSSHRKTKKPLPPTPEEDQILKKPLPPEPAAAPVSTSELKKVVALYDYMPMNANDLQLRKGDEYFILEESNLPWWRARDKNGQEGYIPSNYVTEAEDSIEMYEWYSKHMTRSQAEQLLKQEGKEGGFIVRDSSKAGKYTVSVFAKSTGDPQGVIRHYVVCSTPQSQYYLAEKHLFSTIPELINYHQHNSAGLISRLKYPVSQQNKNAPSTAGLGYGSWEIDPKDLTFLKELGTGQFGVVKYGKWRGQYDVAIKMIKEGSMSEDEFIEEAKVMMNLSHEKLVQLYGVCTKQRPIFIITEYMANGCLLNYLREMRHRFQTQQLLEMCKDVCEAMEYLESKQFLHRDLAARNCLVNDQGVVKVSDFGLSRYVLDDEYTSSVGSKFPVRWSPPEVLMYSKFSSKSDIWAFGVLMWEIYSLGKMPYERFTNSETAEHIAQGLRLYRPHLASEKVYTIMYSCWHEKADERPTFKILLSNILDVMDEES

[27] = molecular target: Dual specificity tyrosine-phosphorylation-regulated kinase 1A (Homo sapiens) (UniProt Q13627); test: Inhibition of DYRK1A assessed as residual activity at 10 uM
Method in brief: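 Standard radioactivity-based enzymatic kinase assays on a 131-kinase panel run by the Dundee profiling service; residual kinase activity recorded.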

[28] = molecular target: T1, Serine/threonine-protein kinase STK11 (Homo sapiens) (UniProt Q15831); test: Inhibition of LKB1 assessed as residual activity at 10 uM
T1 sequence (whole entry): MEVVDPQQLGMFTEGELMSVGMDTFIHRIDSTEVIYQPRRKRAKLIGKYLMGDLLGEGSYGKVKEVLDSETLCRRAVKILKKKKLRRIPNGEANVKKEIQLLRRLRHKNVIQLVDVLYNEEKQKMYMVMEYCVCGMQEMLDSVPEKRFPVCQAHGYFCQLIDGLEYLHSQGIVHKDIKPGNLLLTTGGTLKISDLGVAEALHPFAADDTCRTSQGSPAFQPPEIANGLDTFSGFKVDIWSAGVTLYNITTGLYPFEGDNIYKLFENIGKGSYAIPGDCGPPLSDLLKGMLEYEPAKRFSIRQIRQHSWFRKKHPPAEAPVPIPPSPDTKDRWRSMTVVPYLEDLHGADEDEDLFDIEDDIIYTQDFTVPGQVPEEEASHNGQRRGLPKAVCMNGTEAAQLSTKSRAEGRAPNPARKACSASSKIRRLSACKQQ

[29] = molecular target: T1, Serine/threonine-protein kinase STK11 (Homo sapiens); test: Inhibition of LKB1 assessed as residual activity at 1 uM
[30] = molecular target: Cyclin-dependent kinase 11B (Homo sapiens) (UniProt P21127); test: Inhibition of CDC2L1 assessed as residual activity at 10 uM relative to control
[31] = molecular target: Serine/threonine-protein kinase SIK1 (Homo sapiens) (UniProt P57059); test: Inhibition of SIK assessed as residual activity at 10 uM relative to control

SMILES: O=C(Nc1cccnc1)c1cc(-c2ccnc(F)c2)ccc1OCc1ccccc1
- Activity [1]: 46%
- Activity [2]: 117%
- Activity [3]: 53%
- Vdss [4]: 1.6 L/kg
- Activity [5]: 40%
- Activity [6]: 69%
- Activity [7]: 58%
- Activity [8]: 61%
- Activity [9]: 120%
- inhibition [10]: Active
- Activity [11]: 44%
- AUClast [12]: 519.6 ng·h/mL
- Activity [13]: 107%
- Activity [14]: 101%
- Activity [15]: 113%
- inhibition [16]: inactive
- Activity [17]: 69%
- Activity [18]: 101%
- Activity [19]: 74%
- Activity [20]: 70%
- Activity [21]: 42%
- Activity [22]: 52%
- Activity [23]: 103%
- Activity [24]: 120%
- Activity [25]: 64%
- Activity [26]: 64%
- Activity [27]: 104%
- Activity [28]: 105%
- Activity [29]: 97%
- Activity [30]: 67%
- Activity [31]: 46%
